Experimental data: ChEMBL document CHEMBL1153523, “Design, synthesis, and biological activity of a family of novel ceramide analogues in chemoresistant breast cancer cells” (J Med Chem, 2009)
Calls of active or inactive are those of the source. The rule behind the calls is not given here.

Key:
MCF7 [1] = assay: Inhibition of clonogenic survival of human MCF7 cells after 10 days by microscopy; assay type: functional, cell-based; settings: MCF7, 240 h
How it was run: (§1)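 Clonogenic survival: cells were treated at 0.1 to 20 µM for 10 days. Colonies were then fixed and stained, and counts were expressed as percent of vehicle control.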

MCF7 [2] = assay: Inhibition of clonogenic survival of tumor necrosis factor-resistant human MCF7 cells after 10 days by microscopy; assay type: functional, cell-based; settings: MCF7, 240 h; how it was run: as §1
MDA-MB-231 [3] = assay: Inhibition of clonogenic survival of endocrine-resistant human MDA-MB-231 cells after 10 days by microscopy; assay type: functional, cell-based; settings: MDA-MB-231, 240 h; how it was run: as §1
MCF7 [4] = assay: Inhibition of clonogenic survival of tumor necrosis factor-resistant human MCF7 cells at 0.1 to 20 uM after 10 days by microscopy; assay type: functional, cell-based; how it was run: as §1
MDA-MB-231 [5] = assay: Inhibition of clonogenic survival of endocrine-resistant human MDA-MB-231 cells at 0.1 to 20 uM after 10 days by microscopy; assay type: functional, cell-based; how it was run: as §1
MCF7 [6] = assay: Inhibition of clonogenic survival of human MCF7 cells at 0.1 to 20 uM after 10 days by microscopy; assay type: functional, cell-based; how it was run: as §1
MCF7 [7] = assay: Decrease in endogenous sphingosine-1-phosphate level in tumor necrosis factor-resistant human MCF7 cells at 10 uM after by ESI/MS/MS analysis; assay type: functional, cell-based
How it was run: (§2)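 MCF-7, MDA-MB-231 or MCF-7TN-R cells were treated at 10 µM for 24 h, and cellular sphingolipid species were then quantified. Values are mean ± SE of two independent experiments.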

MCF7 [8] = assay: Induction of apoptosis in human MCF7 cells assessed as appearance of nucleosomes in cytoplasm at 9.4 uM after 24 hrs by ELISA relative to DMSO control; assay type: functional
How it was run: (§3)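 Apoptosis in MCF-7 cells was measured by a cell death detection ELISA after 24 h exposure at 8.3 or 9.4 µM. Values are mean ± SE of three independent experiments.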

[9] = Antiproliferative activity against human MCF10A cells at 100 uM after 24 hrs by MTT assay; assay type: cell-based; settings: mcf-10a
How it was run: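 Normal MCF10A breast epithelial cells were exposed to drug at 0.1–100 µM for 24 h, and proliferation was measured. Values are mean ± SE of four independent experiments.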

MDA-MB-231 [10] = assay: Decrease in endogenous sphingosine-1-phosphate level in endocrine-resistant human MDA-MB-231 cells at 10 uM after by ESI/MS/MS analysis; assay type: functional, cell-based; how it was run: as §2
MCF7 [11] = assay: Increase in endogenous dihydrosphingosine level in tumor necrosis factor-resistant human MCF7 cells at 10 uM after 24 hrs by ESI/MS/MS analysis relative to DMSO control; assay type: functional; how it was run: as §2
MCF7 [12] = assay: Decrease in endogenous sphingosine-1-phosphate level in human MCF7 cells at 10 uM after by ESI/MS/MS analysis; assay type: functional, cell-based; how it was run: as §2
MCF7 [13] = assay: Increase in endogenous sphingosine-1-phosphate level in human MCF7 cells at 10 uM after by ESI/MS/MS analysis; assay type: functional, cell-based; how it was run: as §2
MCF7 [14] = assay: Selectivity for tumor necrosis factor-resistant human MCF7 cells over human MCF10A cells
MDA-MB-231 [15] = assay: Increase in endogenous sphingosine-1-phosphate level in endocrine-resistant human MDA-MB-231 cells at 10 uM after by ESI/MS/MS analysis; assay type: functional, cell-based; how it was run: as §2
MCF7 [16] = assay: Induction of apoptosis in human MCF7 cells assessed as appearance of nucleosomes in cytoplasm at 8.3 uM after 24 hrs by ELISA relative to DMSO control; assay type: functional; how it was run: as §3
MCF7 [17] = assay: Increase in endogenous sphingosine-1-phosphate level in tumor necrosis factor-resistant human MCF7 cells at 10 uM after by ESI/MS/MS analysis; assay type: functional, cell-based; how it was run: as §2

Row | SMILES | IC50 (MCF7 [1]) [µM] | IC50 (MCF7 [2]) [µM] | IC50 (MDA-MB-231 [3]) [µM] | Activity (MCF7 [4]) | Activity (MDA-MB-231 [5]) | Activity (MCF7 [6]) | Activity (MCF7 [7]) | fold change (FC) (MCF7 [8]) | Activity [9] | Activity (MDA-MB-231 [10]) | fold change (FC) (MCF7 [11]) | Activity (MCF7 [12]) | Activity (MCF7 [13]) | Ratio (MCF7 [14]) | Activity (MDA-MB-231 [15]) | fold change (FC) (MCF7 [16]) | Activity (MCF7 [17])
1 | CCCCCCCCCCCCCCC[C@H](O)[C@@H](CO)NC(=O)CCCCCCC (single isomer, unassigned) | 31.7 | 49.6 | 41.4 |  |  |  |  |  |  |  |  |  |  |  |  |  | 
2 | CCCCCCCCCCCCCCNC(=O)[C@H](CO)NC(=O)C1CCCCC1 | 7.2 | 23.5 | 11.5 | Active | Active | Active |  |  |  |  |  |  |  |  |  |  | 
3 | CCCCCCCCCCCCCCNC(=O)[C@H](CO)NCc1ccccc1 | 5 | 15.2 | 10.5 | Active | Active | Active |  |  |  |  |  |  |  |  |  |  | 
4 | CCCCCCCCCCCCCCNC(=O)[C@H](CO)/N=C/c1ccccc1 | 4.7 | 7.7 | 2.4 | Active | Active | Active | Active | 5.4 | Non-toxic | Active | 50 | Active |  |  |  |  | 
5 | CCCCCCCCCCCCCCNC(=O)[C@H](CO)NC(=O)c1cc(OC)cc(OC)c1 | 11.2 | 15 | 6.6 | Active | Active | Active |  |  |  |  |  |  |  |  |  |  | 
6 | CCCCCCCCCCCCCCNC(=O)[C@H](CO)NC(C)=O | 44.7 | 52.7 | 75.1 | Active | Active | Active |  |  |  |  |  |  |  |  |  |  | 
7 | CCCCCCCCCCCCC/C=C/[C@@H](O)[C@H](CO)NC(=O)CCCCCCC | 4.2 | 8.6 | 3 |  |  |  |  |  | Non-toxic |  |  |  | Active | >50 | Active | 5 | Active
8 | CCCCCCCCCCCCCCNC(=O)[C@H](CO)NC(=O)C(C)(C)C | 6.7 | 11.1 | 6.1 | Active | Active | Active |  |  |  |  |  |  |  |  |  |  | 
